Target: interphotoreceptor retinoid-binding protein (IRBP) (Bos taurus, UniProt P12661)
Experiment: Surface plasmon resonance
Parameters: species or system bovine
Conditions: for Stoichiometry (No. of sites): SPR, 25°C, n=3, ligand:IRBP binding stoichiometry; for kon: pH 7.4, read-out: ka, association rate constant; for koff: pH 7.4, read-out: kd, dissociation rate constant
How it was run: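 IRBP purified by chromatography from dark-adapted bovine retinas and amine-coupled at 10 µg/mL in 10 mM sodium acetate pH 4.5 to 10–12 kRU, with an unmodified reference channel. Running buffer 10 mM PBS pH 7.4, 0.01% Tween-20, 3% DMSO; for fatty acids, HEPES pH 7.4, 0.01% Tween-20, 3% ethanol. Seven two-fold FastStep injections, typically 0.01–15 µM, in triplicate at 25°C. Data double-referenced and globally fitted.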

Sequence of interphotoreceptor retinoid-binding protein (IRBP) (P12661 23-1286): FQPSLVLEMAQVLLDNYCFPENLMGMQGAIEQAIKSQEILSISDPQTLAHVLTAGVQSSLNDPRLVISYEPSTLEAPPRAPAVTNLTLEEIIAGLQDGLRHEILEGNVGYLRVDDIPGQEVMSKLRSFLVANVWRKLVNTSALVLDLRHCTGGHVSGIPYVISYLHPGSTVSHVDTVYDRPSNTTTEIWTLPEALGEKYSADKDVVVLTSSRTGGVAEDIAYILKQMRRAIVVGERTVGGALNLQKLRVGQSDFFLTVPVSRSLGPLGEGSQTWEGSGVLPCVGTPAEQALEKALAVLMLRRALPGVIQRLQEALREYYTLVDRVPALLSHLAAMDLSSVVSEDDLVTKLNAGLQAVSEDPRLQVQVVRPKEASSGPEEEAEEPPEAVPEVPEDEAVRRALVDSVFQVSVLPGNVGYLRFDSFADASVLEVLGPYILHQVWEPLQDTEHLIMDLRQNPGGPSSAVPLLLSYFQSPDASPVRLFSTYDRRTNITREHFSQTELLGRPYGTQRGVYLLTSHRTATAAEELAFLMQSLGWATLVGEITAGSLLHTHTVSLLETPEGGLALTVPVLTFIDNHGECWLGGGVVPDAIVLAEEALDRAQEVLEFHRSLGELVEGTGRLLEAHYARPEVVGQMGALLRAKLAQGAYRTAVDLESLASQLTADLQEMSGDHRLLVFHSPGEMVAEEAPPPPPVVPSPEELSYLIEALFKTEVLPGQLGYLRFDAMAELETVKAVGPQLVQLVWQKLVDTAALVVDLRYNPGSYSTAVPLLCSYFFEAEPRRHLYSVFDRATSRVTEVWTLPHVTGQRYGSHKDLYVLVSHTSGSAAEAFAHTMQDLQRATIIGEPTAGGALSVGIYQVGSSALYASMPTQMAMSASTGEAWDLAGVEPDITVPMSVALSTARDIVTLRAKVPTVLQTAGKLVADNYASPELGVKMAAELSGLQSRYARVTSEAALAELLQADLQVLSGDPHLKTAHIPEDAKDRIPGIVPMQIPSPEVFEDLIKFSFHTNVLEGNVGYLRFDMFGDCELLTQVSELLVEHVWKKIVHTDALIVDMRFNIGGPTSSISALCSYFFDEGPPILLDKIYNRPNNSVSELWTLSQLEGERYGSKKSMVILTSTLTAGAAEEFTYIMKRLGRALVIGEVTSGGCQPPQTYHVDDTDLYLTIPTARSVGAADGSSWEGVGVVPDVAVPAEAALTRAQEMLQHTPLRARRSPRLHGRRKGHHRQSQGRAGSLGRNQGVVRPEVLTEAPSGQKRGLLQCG

Row | Stoichiometry (No. of sites) | Kd [µM] | kon [M⁻¹ s⁻¹] | koff [s⁻¹] | Compound
1 | 3.1 |  |  |  | CC1=C(/C=C/C(C)=C/C=C/C(C)=C/C=O)C(C)(C)CCC1 [11-cis-retinal]
2 | 3.7 | 10.2 ± 0.7 | 280000 ± 1e+09 | 2.8 ± 0.1 | CCCCCCCCCCCCCCCCCCCC(=O)O [Arachidic acid]
3 | 3.8 | 10 ± 0.1 | 24000 ± 3e+07 | 0.24 ± 0.3 | CCCCC/C=C\C/C=C\C/C=C\C/C=C\CCCC(=O)O [Arachidonic acid]
4 | 3.4 | 1.64 ± 0.06 | 26800 ± 9e+07 | 0.04 ± 0.5 | CC1=C(/C=C/C(C)=C/C=C/C(C)=C/C=C/C=C(C)/C=C/C=C(C)/C=C/C2=C(C)C(=O)[C@@H](O)CC2(C)C)C(C)(C)C[C@H](O)C1=O [Astaxanthin]
5 | 3.4 | 10 ± 0.1 | 20000 ± 2e+07 | 0.2 ± 0.2 | CC/C=C\C/C=C\C/C=C\C/C=C\C/C=C\C/C=C\CCC(=O)O [Docosahexaenoic acid (DHA), Docosahexaenoic acid]
6 | 3.4 | 9.4 ± 0.7 | 30000 ± 2e+07 | 0.28 ± 0.4 | CC/C=C\C/C=C\C/C=C\C/C=C\C/C=C\CCCC(=O)O [Eicosapentaenoic acid (EPA), Eicosapentaenoic acid]
7 | 3.7 | 11 ± 0.2 | 23000 ± 4e+07 | 0.26 ± 0.4 | CCCCC/C=C\C/C=C\CCCCCCCC(=O)O [Linoleic acid]
8 | 3.4 | 1.06 ± 0.2 | 49000 ± 9e+07 | 0.05 ± 0.4 | CC1=C[C@H](O)CC(C)(C)[C@H]1/C=C/C(C)=C/C=C/C(C)=C/C=C/C=C(C)/C=C/C=C(C)/C=C/C1=C(C)C[C@@H](O)CC1(C)C [Lutein]
9 | 3.7 | 11.1 ± 0.7 | 360000 ± 2e+09 | 0.4 ± 0.1 | CCCCCCCCCCCCCCCC(=O)O [Palmitic acid]
10 | 3.7 | 7.03 ± 0.1 | 32000 ± 4e+07 | 0.23 ± 0.6 | CCCCCCCCCCCCCCCCCC(=O)O [Stearic acid]
11 | 3.3 | 1.64 ± 0.5 | 33000 ± 1e+07 | 0.05 ± 0.5 | CC1=C(/C=C/C(C)=C/C=C/C(C)=C/C=C/C=C(C)/C=C/C=C(C)/C=C/C2=C(C)C[C@@H](O)CC2(C)C)C(C)(C)C[C@H](O)C1 [Zeaxanthin]
12 | 3.4 | 3.5 ± 0.1 | 40000 ± 1e+07 | 0.14 ± 0.2 | CC1=C(/C=C/C(C)=C/C=C/C(C)=C/C(=O)O)C(C)(C)CCC1 [all -trans -retinoic acid]
13 | 3.2 |  |  |  | CC1=C(/C=C/C(C)=C/C=C/C(C)=C/C=O)C(C)(C)CCC1 [all-trans-retinal]
14 | 3.5 |  |  |  | CC1=C(/C=C/C(C)=C/C=C/C(C)=C/CO)C(C)(C)CCC1 [all-trans-retinol]
15 | 3.1 | 0.92 ± 0.1 | 122000 ± 2e+09 | 0.11 ± 0.8 | CC1=C(/C=C/C(C)=C/C=C/C(C)=C/C=C/C=C(C)/C=C/C=C(C)/C=C/C2=C(C)CCCC2(C)C)C(C)(C)CCC1 [β-carotene]
16 | 3.2 |  |  |  | meso-zeaxanthin

Row | Compound | Stoichiometry (No. of sites) | Kd [µM] | kon [M⁻¹ s⁻¹] | koff [s⁻¹]
17 | CCCCCCCC/C=C\CCCCCCCC(=O)O [Oleic acid] | 3.6 | 7.3 ± 0.7 | 150000 ± 2e+09 | 1.1 ± 0.3
